Assays:
[1] = Antagonistic activity against HOXA1-PBX1/DNA complex formation by electrophoretic mobility shift assay; assay type: functional
Outline: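 Recombinant mouse HOXA1 192–288 and mouse/human PBX1 233–319 (2.5 ng each) preincubated 15 min at 4 °C in HEPES pH 7.9 binding buffer with 135 mM NaCl, poly dIdC and inhibitor in DMSO, then 30 min at ~22 °C with 32P-labeled Klenow-extended annealed oligonucleotide probe. Run on 4% polyacrylamide gel in TBE, autoradiographed; IC50 from averaged densitometry of multiple gels; screened initially at 300 μM.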

[2] = molecular target: POU domain, class 3, transcription factor 2 (Mus musculus) (UniProt P31360); test: Antagonistic activity against BRN2/DNA interaction by electrophoretic mobility shift assay
[3] = molecular target: POU domain, class 3, transcription factor 3 (Mus musculus) (UniProt P31361); test: Antagonistic activity against BRN1/DNA interaction by electrophoretic mobility shift assay
Chain of POU domain, class 3, transcription factor 3 (Mus musculus) (P31361 whole entry, looked up, the tested form may be a part): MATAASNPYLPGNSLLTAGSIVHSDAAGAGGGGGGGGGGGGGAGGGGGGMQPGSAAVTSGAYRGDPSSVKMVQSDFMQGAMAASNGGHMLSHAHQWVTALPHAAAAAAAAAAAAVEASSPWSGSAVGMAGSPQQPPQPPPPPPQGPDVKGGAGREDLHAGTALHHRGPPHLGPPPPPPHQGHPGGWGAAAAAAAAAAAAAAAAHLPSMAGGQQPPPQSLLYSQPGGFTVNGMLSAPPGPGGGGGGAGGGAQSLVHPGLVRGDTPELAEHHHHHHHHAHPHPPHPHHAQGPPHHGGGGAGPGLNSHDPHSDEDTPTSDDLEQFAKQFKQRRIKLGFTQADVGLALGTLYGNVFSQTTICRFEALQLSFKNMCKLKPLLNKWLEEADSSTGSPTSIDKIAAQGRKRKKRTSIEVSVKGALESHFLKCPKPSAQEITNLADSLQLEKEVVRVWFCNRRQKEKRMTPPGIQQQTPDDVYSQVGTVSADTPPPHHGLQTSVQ

Chain of POU domain, class 3, transcription factor 2 (Mus musculus) (P31360 whole entry, looked up, the tested form may be a part): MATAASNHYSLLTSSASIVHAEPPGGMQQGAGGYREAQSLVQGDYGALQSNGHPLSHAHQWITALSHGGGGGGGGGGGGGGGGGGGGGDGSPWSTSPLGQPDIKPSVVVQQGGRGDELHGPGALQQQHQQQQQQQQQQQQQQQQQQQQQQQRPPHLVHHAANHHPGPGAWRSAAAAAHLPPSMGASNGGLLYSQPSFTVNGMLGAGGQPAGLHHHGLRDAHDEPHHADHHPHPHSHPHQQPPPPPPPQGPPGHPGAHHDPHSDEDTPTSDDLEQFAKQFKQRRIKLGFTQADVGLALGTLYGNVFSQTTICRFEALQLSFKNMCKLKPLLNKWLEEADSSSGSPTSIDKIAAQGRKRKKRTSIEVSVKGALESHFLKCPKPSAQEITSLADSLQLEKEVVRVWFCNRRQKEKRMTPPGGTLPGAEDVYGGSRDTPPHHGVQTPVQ

SMILES	IC50 [1] [µM]	IC50 [2] [µM]	IC50 [3] [µM]
CCOC(=O)CNC(=O)COc1ccc(C(=O)Nc2cccc(F)c2)c2ccccc12	> 300		
COc1ccc(NC(=O)COc2ccc(C(=O)Nc3cccc(F)c3)c3ccccc23)cc1OC	464		
O=C(COc1ccc(C(=O)Nc2cccc(F)c2)c2ccccc12)Nc1cccc(F)c1	> 300		
O=C(Nc1cccc(F)c1)c1ccc(OCC(=O)N2CCOCC2)c2ccccc12	> 300		
O=C(O)CNC(=O)COc1ccc(C(=O)Nc2cccc(F)c2)c2ccccc12	> 300		
O=C(COc1ccc(C(=O)Nc2cccc(F)c2)c2ccccc12)NCCOCc1ccccc1	> 300		
CNC(=O)COc1ccc(C(=O)Nc2cccc(F)c2)c2ccccc12	> 300		
COc1cc(CNC(=O)COc2ccc(C(=O)Nc3cccc(F)c3)c3ccccc23)cc(OC)c1	> 300		
CC(C)(C)NC(=O)COc1ccc(C(=O)Nc2cccc(F)c2)c2ccccc12	> 300		
O=C(COc1ccc(C(=O)Nc2cccc(F)c2)c2ccccc12)Nc1ccccc1F	433		
O=C(COc1ccc(C(=O)Nc2cccc(F)c2)c2ccccc12)NCCO	> 300		
COc1cc(NC(=O)COc2ccc(C(=O)Nc3cccc(F)c3)c3ccccc23)cc(OC)c1	> 300		
COc1ccccc1NC(=O)COc1ccc(C(=O)Nc2cccc(F)c2)c2ccccc12	718		
COc1ccc(OC)c(NC(=O)COc2ccc(C(=O)Nc3cccc(F)c3)c3ccccc23)c1	> 300		
NNC(=O)COc1ccc(C(=O)Nc2cccc(F)c2)c2ccccc12	> 300		
CN(C)CCNC(=O)COc1ccc(C(=O)Nc2cccc(F)c2)c2ccccc12	> 300		
CN(C)C(=O)COc1ccc(C(=O)Nc2cccc(F)c2)c2ccccc12	> 300		
COc1cccc(NC(=O)COc2ccc(C(=O)Nc3cccc(F)c3)c3ccccc23)c1	580		
Cc1ccc(NC(=O)COc2ccc(C(=O)Nc3cccc(F)c3)c3ccccc23)c(C)c1	> 300		

More lines, in order of falling IC50 [1], values ahead:

IC50 [1] [µM]	IC50 [2] [µM]	IC50 [3] [µM]	SMILES
331			C#CCNC(=O)COc1ccc(C(=O)Nc2cccc(F)c2)c2ccccc12
298			CC(C)CNC(=O)COc1ccc(C(=O)Nc2cccc(F)c2)c2ccccc12
293			O=C(COc1ccc(C(=O)Nc2cccc(F)c2)c2ccccc12)Nc1ccc(F)cc1
278			CCCNC(=O)COc1ccc(C(=O)Nc2cccc(F)c2)c2ccccc12
272			NC(=O)COc1ccc(C(=O)Nc2cccc(F)c2)c2ccccc12
272			CC(C)NC(=O)COc1ccc(C(=O)Nc2cccc(F)c2)c2ccccc12
254			O=C(COc1ccc(C(=O)Nc2cccc(F)c2)c2ccccc12)Nc1ccccc1
200			CCNC(=O)COc1ccc(C(=O)Nc2cccc(F)c2)c2ccccc12
173	> 10000	810	O=C(COc1ccc(C(=O)Nc2cccc(F)c2)c2ccccc12)NC1CC1
161			COc1ccc(NC(=O)COc2ccc(C(=O)Nc3cccc(F)c3)c3ccccc23)cc1
111	204	162	O=C(COc1ccc(C(=O)Nc2cccc(F)c2)c2ccccc12)NCC(F)(F)F
86	148	142	O=C(COc1ccc(C(=O)Nc2cccc(F)c2)c2ccccc12)Nc1cccc(O)c1
65	138	124	O=C(COc1ccc(C(=O)Nc2cccc(F)c2)c2ccccc12)Nc1ccc(O)cc1

Reference: ChEMBL document CHEMBL1149333, “Privileged scaffolds for blocking protein-protein interactions: 1,4-disubstituted naphthalene antagonists of transcription factor complex HOX-PBX/DNA” (Bioorg Med Chem Lett, 2004)
